Test [1] deals with Mus musculus. Description: Antitumor activity against B16 melanoma in terms of percentage increase in life span in mice at an optimal dose of 900 ug/kg administered ip. It is filed as functional.
The subject of test [2] is Mus musculus. As to the kind of experiment: In vivo antitumor activity was determined against B16 melanoma mice as number of mice survived after administration of 900 ug/Kg dose of compound; Value represented as no of survivors/ treated = 2/9.
Test [3] deals with Mus musculus. As to the kind of experiment: In vivo antitumor activity was determined against P388 (adriamycin sensitive tumors) as number of mice survived after administration of 0.3-1.8 mg/kg, ip dose of compound; Value represented as no of survivors/ treated = 4/8. The class given is functional.
In test [4] the test system is Mus musculus. Description: Antitumor activity against B16 melanoma in terms of median survival time of mice at an optimal dose of 900 ug/kg administered ip. The class given is functional.
The subject of test [5] is Mus musculus. Description: Antitumor activity against P388 leukemia cells in terms of percentage increase in life span in mice at an optimal dose of 1000 ug/kg administered ip. The class given is functional.
Another test relates to CCRF-CEM. As to the kind of experiment: Inhibitory dose required for the inhibition of human lymphoblastic leukemia cells(CCRF-CEM). The class given is functional. Conditions: read-out: ID50 (the source's name).
Test [6] has as its system Mus musculus. Description: Antitumor activity against P388 leukemia cells in terms of median survival time of mice at an optimal dose of 1000 ug/kg administered ip. The class given is functional.
For test [7], the species on record is Mus musculus. As to the kind of experiment: Dose providing an increase in the life span of 45% over control in P388 tumor bearing mice. The class given is functional. The following applies: read-out: MED. In outline: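 MED is the ip dose in mg/kg, given on days 1, 5 and 9 starting 1 day after implantation, that gives a 45% increase in life span over control in P388-bearing mice. It was derived from plotted log-dose response data.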

In test [8] the test system is Mus musculus. As to the kind of experiment: In vivo antitumor activity was determined against P388 leukemia mice as number of mice survived after administration of 1000 ug/Kg dose of compound; Value represented as no of survivors/ treated = 2/8. The class given is functional.
The test system of test [9] is Mus musculus. Description: In vivo antitumor activity was determined against B16 melanoma mice as number of mice survived after administration of 300 ug/Kg dose of compound; Value represented as no of survivors/ treated = 4/9. It is filed as functional.
For test [10], the system named is Mus musculus. As to the kind of experiment: Antitumor activity against B16 melanoma in terms of median survival time of mice at an optimal dose of 300 ug/kg administered ip. It is filed as functional.
For test [11], the species on record is Rattus norvegicus. As to the kind of experiment: Compound tested for adrenochrome formation in rat hepatic mycrosomal incubation. The class given is functional. A digest of the protocol: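 Adrenochrome assay for superoxide: epinephrine in 0.01 N HCl plus 300 µg of phenobarbital-induced rat liver microsomes at 37 °C. NADPH 0.4 mM was added to the sample side 1 min later, and the rate was read at 480 nm (ε 4.02 mM−1 cm−1). Drugs were at ≤100 µM, made in 150 mM KCl–50 mM Tris, pH 7.4. Percent stimulation is over basal rate, in triplicate.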

Test [12] relates to Mus musculus. As to the kind of experiment: Antitumor activity against P388 leukemia cells in terms of median survival time of mice at an optimal dose of 600 ug/kg administered ip. It is filed as functional.
The subject of test [13] is Mus musculus. As to the kind of experiment: Antitumor activity against B16 melanoma in terms of percentage increase in life span in mice at an optimal dose of 300 ug/kg administered ip. The class given is functional.
The species named for test [14] is Rattus norvegicus. As to the kind of experiment: Compound tested for NADPH oxidation in rat hepatic mycrosomal incubation. It is filed as functional. In outline: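 Phenobarbital-induced male Sprague-Dawley rat liver microsomes were placed in both cuvettes, without epinephrine. NADPH 0.4 mM was added to the sample side only, and absorbance was read at 340 nm. Percent stimulation = (drug rate − basal)/basal × 100. Values are the average ± standard errors of triplicates.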

Test [15] concerns Mus musculus. Description: Antitumor activity against P388 leukemia cells in terms of percentage increase in life span in mice at an optimal dose of 600 ug/kg administered ip. The class given is functional.
The subject of test [16] is Mus musculus. Description: In vivo antitumor activity was determined against P388 leukemia mice as number of mice survived after administration of 600 ug/Kg dose of compound; Value represented as no of survivors/ treated = 4/8. It is filed as functional.
In test [17] the test system is P388. As to the kind of experiment: Inhibition of DNA synthesis was measured as the concentration required to cause 50% reduction (in 1h) in methyl [3H]thymidine incorporation into acid precipitable material using P388 cells. The class given is functional, cell-based. Conditions: Mus musculus.
The test system of test [18] is P388. Description: Inhibition of RNA synthesis was measured as the concentration required to cause 50% reduction (in 1h) in 2-[14C]uridine incorporation into acid precipitable material using P388 cells. The class given is functional, cell-based. Conditions: Mus musculus, P388, 1 h.

The structures appear in SMILES notation. pIC50: −log10 of the molar value.

Consider `Cc1c2oc3c(C)c4oc(-c5ccccc5)nc4c(C(=O)N[C@@H]4C(=O)N[C@H](C(C)C)C(=O)N5CCC[C@H]5C(=O)N(C)CC(=O)N(C)[C@@H](C(C)C)C(=O)O[C@@H]4C)c3nc-2c(C(=O)N[C@@H]2C(=O)N[C@H](C(C)C)C(=O)N3CCC[C@H]3C(=O)N(C)CC(=O)N(C)[C@@H](C(C)C)C(=O)O[C@@H]2C)cc1=O`, for which the ILS (commonly the gain in survival time of treated over control animals, in per cent) at 0.9 mg/kg with Mus musculus [1] was 55%. Besides, the Survivors in the test on Mus musculus [2] was 2; in the test on Mus musculus [3], 4; in the test on Mus musculus [8] it was 2. In addition, the MST in the test on Mus musculus [4] worked out at 45 days; in the test with Mus musculus [6] it was 31.5 days. Moreover, the “ILS (Sur)” value in the test on Mus musculus [5] was 186%. In the test with CCRF-CEM, the pIC50 is 6.30. Moreover, the minimal effective dose in the test filed under Mus musculus [7] stood at 0.2 mg/kg.

For the molecule `Cc1c2oc3c(C)c(O)c(N)c(C(=O)N[C@@H]4C(=O)N[C@H](C(C)C)C(=O)N5CCC[C@H]5C(=O)N(C)CC(=O)N(C)[C@@H](C(C)C)C(=O)O[C@@H]4C)c3nc-2c(C(=O)N[C@@H]2C(=O)N[C@H](C(C)C)C(=O)N3CCC[C@H]3C(=O)N(C)CC(=O)N(C)[C@@H](C(C)C)C(=O)O[C@@H]2C)c(N)c1=O`, the Survivors in the test with Mus musculus [9] and with Mus musculus [16] was 4 in each case. The MST in the test on Mus musculus [10] turned out to be 57 days; with Mus musculus [12] it was 52 days. The adrenochrome formation in the test filed under Rattus norvegicus [11] was 19.3 nM min-1 (mg of protein)-1. In the test with Mus musculus [13], this molecule showed an increase in life span (ILS) at 0.3 mg/kg of 96%. The NADPH oxidation in the test filed under Rattus norvegicus [14] is 64.3 nM min-1 (mg of protein)-1. The pIC50 with CCRF-CEM is 7.52. In the test with Mus musculus [15], this molecule returned an ILS at 0.6 mg/kg of 382%. Moreover, in the test filed under Mus musculus [7], the minimal effective dose is 0.025 mg/kg.

Take `Cc1nc2c(C(=O)N[C@@H]3C(=O)N[C@H](C(C)C)C(=O)N4CCC[C@H]4C(=O)N(C)CC(=O)N(C)[C@@H](C(C)C)C(=O)O[C@@H]3C)c3nc4c(C(=O)N[C@@H]5C(=O)N[C@H](C(C)C)C(=O)N6CCC[C@H]6C(=O)N(C)CC(=O)N(C)[C@@H](C(C)C)C(=O)O[C@@H]5C)c(N)c(=O)c(C)c-4oc3c(C)c2o1`: the pIC50 with P388 [17] was 6.00; in the test on P388 [18], 7.05.

The record behind these values is ChEMBL document CHEMBL1123113, “"Reverse" and "symmetrical" analogues of actinomycin D: metabolic activation and in vitro and in vivo tumor growth inhibitory activities” (J Med Chem, 1985).
